Legend:
[1] = Selectivity index, ratio of CC50 for human HuH7 cells to EC50 for Hepatitis C virus subtype 1a replicons; assay type: toxicity, cell-based, Huh-7; details: read-out: Ratio CC50/EC50
[2] = test system: Hepatitis C virus; assay: Antiviral activity against Hepatitis C virus subtype 1b replicons infected in human HuH7 cells assessed as reduction in viral RNA levels by Rt-PCR; assay type: functional, organism-based, Hepacivirus hominis; details: genotype 1b, Huh-7
[3] = Selectivity index, ratio of CC50 for human HuH7 cells to EC50 for Hepatitis C virus subtype 1b replicons; assay type: toxicity, cell-based, Huh-7; details: read-out: Ratio CC50/EC50
[4] = Toxicity against human HuH7 cells incubated for 3 days by CellTiter 96 AQueous One Solution cell proliferation assay; assay type: cell-based, Huh-7
[5] = test system: Hepatitis C virus; assay: Antiviral activity against Hepatitis C virus subtype 1a replicons infected in human HuH7 cells assessed as reduction in viral RNA levels by Rt-PCR; assay type: functional, organism-based, Hepacivirus hominis; details: Huh-7
[6] = test system: CCRF-CEM; assay: Cytotoxicity against human CCRF-CEM cells incubated for 3 days by XTT assay; assay type: functional, cell-based; details: 72 h
In short: (§1)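 Cell viability read by a metabolic XTT tetrazolium method after 3-day incubation of cells with compound. Values are from 2–4 independent experiments.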

[7] = test system: HepG2; assay: Cytotoxicity against human HepG2 cells incubated for 3 days by XTT assay; assay type: functional, cell-based; details: HepG2, 72 h; in short: as §1
[8] = test system: HL-60; assay: Cytotoxicity against human HL60 cells incubated for 3 days by XTT assay; assay type: functional, cell-based; details: HL-60, 72 h; in short: as §1
[9] = Cytotoxicity against human HeLaS3 cells incubated for 3 days by XTT assay; assay type: functional, cell-based; details: HeLa S3, 72 h; in short: as §1
[10] = test system: HCT-116; assay: Cytostatic activity against human HCT116 cells incubated for 3 days by SRB assay; assay type: functional; details: HCT-116, 72 h
[11] = Cytostatic activity against human Hs578 cells incubated for 3 days by SRB assay; assay type: functional; details: Hs578, 72 h
[12] = test system: DU-145; assay: Cytostatic activity against human DU145 cells incubated for 3 days by SRB assay; assay type: functional; details: DU-145, 72 h
[13] = test system: NCI-H23; assay: Cytostatic activity against human NCI-H23 cells incubated for 3 days by SRB assay; assay type: functional; details: NCI-H23, 72 h

SMILES	selectivity ratio [1]	EC50 [2]	selectivity ratio [3]	CC50 at 72 h [4]	EC50 [5]	IC50 [6]	IC50 [7]	IC50 [8]	IC50 [9]	GI50 [10]	GI50 [11]	GI50 [12]	GI50 [13]
C[C@@]1(O)[C@H](O)[C@@H](CO)O[C@H]1n1cc(-c2ccccc2)c2c(N)ncnc21	< 10	27.1 µM	< 10	> 44 µM	35.4 µM								
Nc1ncnc2c1c(-c1ccoc1)cn2[C@@H]1O[C@H](CO)[C@@H](O)[C@@H]1O	< 10	22.5 µM	< 10	> 44 µM	25.2 µM	4.67 µM	6.1 µM	> 10 µM	8.36 µM				
C[C@@]1(O)[C@H](O)[C@@H](CO)O[C@H]1n1cc(I)c2c(N)ncnc21	65	0.38 µM	65	19.8 µM	0.37 µM	4.38 µM		> 10 µM	7.5 µM	6.65 µM	4.39 µM	3.38 µM	0.79 µM
COc1ccc(-c2cn([C@@H]3O[C@H](CO)[C@@H](O)[C@@]3(C)O)c3ncnc(N)c23)cc1	< 10	9.44 µM	< 10	> 44 µM	12 µM								
C[C@@]1(O)[C@H](O)[C@@H](CO)O[C@H]1n1cc(-c2cccc3ccccc23)c2c(N)ncnc21	< 10	24.1 µM	< 10	> 44 µM	24.7 µM								
C[C@@]1(O)[C@H](O)[C@@H](CO)O[C@H]1n1cc(-c2ccc3ccccc3c2)c2c(N)ncnc21	< 10	5.31 µM	< 10	20.1 µM	4.91 µM	3.95 µM		> 10 µM	> 10 µM				
C[C@@]1(O)[C@H](O)[C@@H](CO)O[C@H]1n1cc(-c2ccco2)c2c(N)ncnc21	< 10	8.96 µM	< 10	49.6 µM						> 10 µM	9.05 µM	8.89 µM	6.08 µM
C[C@@]1(O)[C@H](O)[C@@H](CO)O[C@H]1n1cc(-c2cccs2)c2c(N)ncnc21	< 10	14.2 µM	< 10	48.1 µM									
C[C@@]1(O)[C@H](O)[C@@H](CO)O[C@H]1n1cc(-c2ccoc2)c2c(N)ncnc21	< 10	12.3 µM	< 10	> 44 µM	18.3 µM								
C[C@@]1(O)[C@H](O)[C@@H](CO)O[C@H]1n1cc(-c2ccsc2)c2c(N)ncnc21	< 10	15.5 µM	< 10	> 44 µM	36.3 µM								
C[C@@]1(O)[C@H](O)[C@@H](CO)O[C@H]1n1cc(-c2cc3ccccc3o2)c2c(N)ncnc21	< 10	6.13 µM	< 10	29.4 µM	6.15 µM	7.81 µM		> 10 µM	> 10 µM				
Nc1ncnc2c1c(-c1ccccc1)cn2[C@@H]1O[C@H](CO)[C@@H](O)[C@@H]1F	< 10	43.5 µM	< 10	> 44 µM	26.4 µM								
Nc1ncnc2c1c(-c1ccco1)cn2[C@@H]1O[C@H](CO)[C@@H](O)[C@@H]1F	< 10	12.1 µM	< 10	> 44 µM	15.7 µM					> 10 µM	8.49 µM	8.52 µM	> 10 µM
Nc1ncnc2c1c(-c1cccs1)cn2[C@@H]1O[C@H](CO)[C@@H](O)[C@@H]1F	< 10	4.07 µM	< 10	42.9 µM	2.8 µM	7.5 µM	> 10 µM	> 10 µM	5.6 µM				
Nc1ncnc2c1c(-c1ccoc1)cn2[C@@H]1O[C@H](CO)[C@@H](O)[C@@H]1F	< 10	17 µM	< 10	> 44 µM	37 µM								
Nc1ncnc2c1c(-c1ccsc1)cn2[C@@H]1O[C@H](CO)[C@@H](O)[C@@H]1F	< 10	10.8 µM	< 10	24.4 µM	10.9 µM								
Nc1ncnc2c1c(-c1cn[nH]c1)cn2[C@@H]1O[C@H](CO)[C@@H](O)[C@@H]1F	< 10	8.45 µM	< 10	> 44 µM	22.4 µM	9.07 µM		> 10 µM	> 10 µM				
C#Cc1cn([C@@H]2O[C@H](CO)[C@@H](O)[C@@H]2F)c2ncnc(N)c12	< 10	0.36 µM	< 10	2.68 µM	0.36 µM	0.18 µM		0.2 µM	0.22 µM	0.108 µM	0.065 µM	0.002 µM	0.048 µM
Nc1ncnc2c1c(-c1cnn[nH]1)cn2[C@@H]1O[C@H](CO)[C@@H](O)[C@@H]1F	< 10	0.92 µM	< 10	10.9 µM	1.83 µM	3.45 µM		> 10 µM	6.66 µM	7.64 µM	1.82 µM	9.41 µM	5.36 µM
Nc1ncnc2c1c(I)cn2[C@@H]1O[C@H](CO)[C@@H](O)[C@@H]1O	< 10	1.39 µM	< 10	9.97 µM	1.39 µM	7.02 µM	6.12 µM	6.44 µM	3.19 µM				
Nc1ncnc2c1c(-c1ccccc1)cn2[C@@H]1O[C@H](CO)[C@@H](O)[C@@H]1O	< 10	> 44 µM	< 10	> 44 µM	> 44 µM								
Nc1ncnc2c1c(-c1ccco1)cn2[C@@H]1O[C@H](CO)[C@@H](O)[C@@H]1O	< 10	3.02 µM	< 10	> 44 µM	3.41 µM	6.64 µM	6.62 µM	> 10 µM	7.62 µM				
Nc1ncnc2c1c(-c1cccs1)cn2[C@@H]1O[C@H](CO)[C@@H](O)[C@@H]1O	< 10	20.6 µM	< 10	> 44 µM	35.3 µM	4.25 µM	12.2 µM	13.5 µM	5.38 µM				
Nc1ncnc2c1c(-c1ccsc1)cn2[C@@H]1O[C@H](CO)[C@@H](O)[C@@H]1O	< 10	34 µM	< 10	> 44 µM	37.8 µM	3.1 µM	> 15 µM	13 µM	7.03 µM				
C#Cc1cn([C@@H]2O[C@H](CO)[C@@H](O)[C@@H]2O)c2ncnc(N)c12	< 10	1.75 µM	< 10	17.4 µM	1.54 µM	> 10 µM	9.86 µM	> 10 µM	3.77 µM				
Nc1ncnc2c1c(-c1ccco1)cn2[C@H]1C[C@H](O)[C@@H](CO)O1	< 10	4.16 µM	< 10	> 44 µM	11.1 µM								
Nc1ncnc2c1c(-c1cccs1)cn2[C@H]1C[C@H](O)[C@@H](CO)O1	< 10	5.16 µM	< 10	> 44 µM	7.58 µM								
Nc1ncnc2c1c(-c1ccoc1)cn2[C@H]1C[C@H](O)[C@@H](CO)O1	< 10	5.26 µM	< 10	> 44 µM	24 µM								
Nc1ncnc2c1c(-c1ccsc1)cn2[C@H]1C[C@H](O)[C@@H](CO)O1	< 10	5.91 µM	< 10	> 44 µM	11.4 µM								

From ChEMBL document CHEMBL2069282, “Sugar-modified derivatives of cytostatic 7-(het)aryl-7-deazaadenosines: 2'-C-methylribonucleosides, 2'-deoxy-2'-fluoroarabinonucleosides, arabinonucleosides and 2'-deoxyribonucleosides” (Bioorg Med Chem, 2012)
